The values below come from ChEMBL document CHEMBL1134408, “Antitumor agents. 207. Design, synthesis, and biological testing of 4beta-anilino-2-fluoro-4'-demethylpodophyllotoxin analogues as cytotoxic and antiviral agents” (2001).

Test [1] has as its system Human betaherpesvirus 5. The experiment in a line: Inhibitory activity against human cytomegalovirus (HCMV). Format: functional. Particulars: read-out: ID50 (the source's name). The method, boiled down: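 Confluent HEL fibroblasts infected with Towne strain CMV at 1–2 PFU/cell, with or without a drug dilution series. Antiviral effect read either as extracellular virus yield (day-6 supernatant titred by plaque assay on HEL, counted at 2 weeks) or as viral DNA by 32P-CMV-probe dot hybridization with scintillation counting of dots.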

The nature of test [2]: Selectivity index (ED50/ID50) value of the compound. The test is classed as functional. The method, boiled down: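 Ratio of ED50 for growing HEL cells (15-day trypan blue count) to ID50 against Towne strain CMV in HEL fibroblasts.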
Test [3] has as its system A549. The test can be described thus: GI values against A549 cells (lung cancer). The test is classed as functional. The conditions noted are these: Homo sapiens.
Test [4] is filed under the species Homo sapiens. The experiment in a line: Cytotoxicity against HEL cells.
Test [5] is described as follows: GI values against KB cells (nasopharyngeal carcinoma). The test is classed as functional. Particulars: Homo sapiens.
The test system of test [6] is CAKI-1. The test can be described thus: GI values against CAKI-1 cells(renal carcinoma). Particulars: Homo sapiens. The test is classed as functional.

Each structure is given as a SMILES string.

As a reminder, the GI50 is the concentration that inhibits growth by half.

As for `COc1cc([C@@H]2c3cc4c(cc3[C@@H](O[C@@H]3O[C@@H]5CO[C@@H](C)O[C@H]5[C@H](O)[C@H]3O)[C@H]3COC(=O)[C@H]23)OCO4)cc(OC)c1O` [ETOPOSIDE], the IC50 in test [1] was 1.03 µM. In addition, in test [2], the SI turned out to be 8.4. In addition, the values for the GI50 in test [3], in test [5] and in test [6] were 6.31 µM, 0.2 µM and 6.31 µM, respectively. The ED50 in test [4] turned out to be 8.64 µM.
